# Published values gathered from unrelated publications.
# Compare with care: the assays were run in different laboratories.
# Target: Vascular endothelial growth factor receptor 2 (KDR, Homo sapiens, UniProt P35968)
read-out,action,technique,quantity,result,SMILES
enzyme activity,inhibitor,radiometric,IC50,6 nM,CNC(=O)c1cc2c(Oc3ccc(NC(=O)C4(C(=O)Nc5ccc(F)cc5)CC4)cc3)ccnc2cc1OC
binding,,competition with immobilised ligand,Kd,210 nM,C=CC(=O)Nc1cccc(CN2C(=O)N(c3c(Cl)c(OC)cc(OC)c3Cl)Cc3cnc(NCCCCN(CC)CC)nc32)c1
cell-free assay,,,IC50,1090 nM,CC(C)(C)n1nc(-c2cnc3cc(OC4CC4)ccc3c2)c(C(N)=O)c1N
phosphorylation in cells,inhibitor,AlphaScreen,IC50,347 nM,Cc1ccc(C(=O)Nc2ccc(Oc3cc4cnn(C)c4cc3-c3cn[nH]c3)c(F)c2)c(=O)n1-c1ccc(F)cc1
enzyme activity,inhibitor,,IC50,56.8 nM,CN1CCN(c2ccc(Nc3ncc4cc(C#N)c(=O)n(C5CCCC5)c4n3)cc2)CC1
cell-free assay,,,IC50,450 nM,CC(C)(C)n1nc(-c2ccc3nc(OC4CC4)ccc3c2)c(C(N)=O)c1N
enzyme activity,inhibitor,TR-FRET,IC50,109 nM,Cc1cc(Nc2cc(CN3CCOCC3)c3nc(C)c(Cc4ccc(Cl)cc4F)n3n2)n[nH]1
binding,,competition with immobilised ligand,Kd,620 nM,Cc1cc(Nc2cc3ncccc3c(N[C@@H]3C[C@H]4CC[C@@H](C3)N4CCC#N)n2)n[nH]1
